From ChEMBL document CHEMBL1138555, “N-acylated and N,N'-diacylated imidazolidine-2-thione derivatives and N,N'-diacylated tetrahydropyrimidine-2(1H)-thione analogues: synthesis and antiproliferative activity” (Eur J Med Chem, 2009)

How the values were obtained:
[1] = tested on: UACC-62; test: Growth inhibition of human UACC62 cells after 48 hrs by sulforhodamine B assay; type: functional; conditions: UACC-62, 48 h
In short: (§1)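 NCI in vitro panel screen. Compounds tested at five 10-fold dilutions, 10^-4 to 10^-8 M. Cells in 96-well plates were exposed for the last 48 h of a 72 h incubation. Viability/growth was read by sulforhodamine B protein assay. GI50 is the concentration giving 50% growth inhibition. Values beyond the tested range are reported as greater or less than the maximum or minimum concentration.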

[2] = tested on: SR; test: Growth inhibition of human SR cells after 48 hrs by sulforhodamine B assay; type: functional; in short: as §1
[3] = tested on: PC-3; test: Growth inhibition of human PC3 cells after 48 hrs by sulforhodamine B assay; type: functional; conditions: PC-3, 48 h
In short: (§2)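 NCI screen panel. Five 10-fold concentrations from 10^-4 to 10^-8 M. Exposure for the last 48 h of a 72 h incubation. Growth estimated by sulforhodamine B protein assay. GI50 is the concentration giving 50% growth inhibition. Where that level was not reached or was exceeded, the value is given as above or below the highest or lowest concentration tested.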

[4] = tested on: OVCAR-3; test: Growth inhibition of human OVCAR-3 cells after 48 hrs by sulforhodamine B assay; type: functional; conditions: OVCAR-3, 48 h; in short: as §2
[5] = tested on: HOP-92; test: Growth inhibition of human HOP92 cells after 48 hrs by sulforhodamine B assay; type: functional; conditions: HOP-92, 48 h; in short: as §2
[6] = tested on: SN12C; test: Growth inhibition of human SN12C cells after 48 hrs by sulforhodamine B assay; type: functional; in short: as §1
[7] = tested on: MOLT-4; test: Growth inhibition of human MOLT4 cells after 48 hrs by sulforhodamine B assay; type: functional; conditions: MOLT-4, 48 h; in short: as §2
[8] = tested on: A549; test: Growth inhibition of human A549 cells after 48 hrs by sulforhodamine B assay; type: functional; conditions: A549, 48 h; in short: as §2
[9] = tested on: IGROV-1; test: Growth inhibition of human IGROV1 cells after 48 hrs by sulforhodamine B assay; type: functional; conditions: IGROV-1, 48 h; in short: as §2
[10] = tested on: SW-620; test: Growth inhibition of human SW620 cells after 48 hrs by sulforhodamine B assay; type: functional; conditions: SW-620, 48 h; in short: as §1
[11] = tested on: T47D; test: Growth inhibition of human T47D cells after 48 hrs by sulforhodamine B assay; type: functional; in short: as §1
[12] = tested on: UO-31; test: Growth inhibition of human UO31 cells after 48 hrs by sulforhodamine B assay; type: functional; conditions: UO-31, 48 h; in short: as §1
[13] = tested on: SF-539; test: Growth inhibition of human SF539 cells after 48 hrs by sulforhodamine B assay; type: functional; conditions: SF-539, 48 h; in short: as §2
[14] = tested on: 786-0; test: Growth inhibition of human 786-0 cells after 48 hrs by sulforhodamine B assay; type: functional; conditions: 786-0, 48 h; in short: as §2
[15] = tested on: OVCAR-4; test: Growth inhibition of human OVCAR4 cells after 48 hrs by sulforhodamine B assay; type: functional; conditions: OVCAR-4, 48 h; in short: as §2
[16] = tested on: M14; test: Growth inhibition of human M14 cells after 48 hrs by sulforhodamine B assay; type: functional; conditions: M14, 48 h; in short: as §2
[17] = tested on: SNB-75; test: Growth inhibition of human SNB75 cells after 48 hrs by sulforhodamine B assay; type: functional; conditions: SNB-75, 48 h; in short: as §1
[18] = tested on: SNB-19; test: Growth inhibition of human SNB19 cells after 48 hrs by sulforhodamine B assay; type: functional; conditions: SNB-19, 48 h; in short: as §1
[19] = tested on: HT-29; test: Growth inhibition of human HT-29 cells after 48 hrs by sulforhodamine B assay; type: functional; conditions: HT-29, 48 h; in short: as §2
[20] = tested on: Malme-3M; test: Growth inhibition of human MALME-3M cells after 48 hrs by sulforhodamine B assay; type: functional; in short: as §2
[21] = tested on: COLO 205; test: Growth inhibition of human COLO205 cells after 48 hrs by sulforhodamine B assay; type: functional; conditions: COLO 205, 48 h; in short: as §2
[22] = tested on: SF-268; test: Growth inhibition of human SF268 cells after 48 hrs by sulforhodamine B assay; type: functional; conditions: SF-268, 48 h; in short: as §2
[23] = tested on: DU-145; test: Growth inhibition of human DU145 cells after 48 hrs by sulforhodamine B assay; type: functional; conditions: DU-145, 48 h; in short: as §2
[24] = tested on: SK-OV-3; test: Growth inhibition of human SKOV3 cells after 48 hrs by sulforhodamine B assay; type: functional; conditions: SK-OV-3, 48 h; in short: as §2
[25] = tested on: NCI-H322M; test: Growth inhibition of human NCI-H322M cells after 48 hrs by sulforhodamine B assay; type: functional; in short: as §2
[26] = tested on: K562; test: Growth inhibition of human K562 cells after 48 hrs by sulforhodamine B assay; type: functional; conditions: K562, 48 h; in short: as §2
[27] = tested on: NCI-H460; test: Growth inhibition of human NCI-H460 cells after 48 hrs by sulforhodamine B assay; type: functional; conditions: NCI-H460, 48 h; in short: as §2
[28] = tested on: KM12; test: Growth inhibition of human KM12 cells after 48 hrs by sulforhodamine B assay; type: functional; conditions: KM12, 48 h; in short: as §2
[29] = tested on: U-251; test: Growth inhibition of human U251 cells after 48 hrs by sulforhodamine B assay; type: functional; conditions: U-251, 48 h; in short: as §1
[30] = tested on: MT4; test: Antiproliferative activity against human MT4 cells assessed as reduction of growth by MTT assay; type: functional, cell-based
In short: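 MT-4 lymphoblastoid T cells (ATCC) in RPMI 1640 with 10% FCS, penicillin/streptomycin, checked for mycoplasma. 1 × 10⁴ mock-infected cells per well with serial dilutions from a 100 mM DMSO stock. Incubated 4 days at 37 °C, viable cells counted by MTT. IC50 versus untreated controls by linear regression. Mean of three separate experiments.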

[31] = tested on: OVCAR-8; test: Growth inhibition of human OVCAR8 cells after 48 hrs by sulforhodamine B assay; type: functional; conditions: OVCAR-8, 48 h; in short: as §2
[32] = tested on: SF-295; test: Growth inhibition of human SF295 cells after 48 hrs by sulforhodamine B assay; type: functional; conditions: SF-295, 48 h; in short: as §2
[33] = tested on: MDA-MB-231; test: Growth inhibition of human MDA-MB-231 cells after 48 hrs by sulforhodamine B assay; type: functional; conditions: MDA-MB-231, 48 h; in short: as §2
[34] = tested on: LOX IMVI; test: Growth inhibition of human LOXIMVI cells after 48 hrs by sulforhodamine B assay; type: functional; in short: as §2
[35] = Growth inhibition of human […] cells after 48 hrs by sulforhodamine B assay; type: functional; in short: as §2
[36] = tested on: HCT-116; test: Growth inhibition of human HCT116 cells after 48 hrs by sulforhodamine B assay; type: functional; conditions: HCT-116, 48 h; in short: as §2
[37] = tested on: HCT-15; test: Growth inhibition of human HCT15 cells after 48 hrs by sulforhodamine B assay; type: functional; conditions: HCT-15, 48 h; in short: as §2
[38] = tested on: EKVX; test: Growth inhibition of human EKVX cells after 48 hrs by sulforhodamine B assay; type: functional; in short: as §2
[39] = tested on: HOP-62; test: Growth inhibition of human HOP62 cells after 48 hrs by sulforhodamine B assay; type: functional; conditions: HOP-62, 48 h; in short: as §2
[40] = tested on: SK-MEL-28; test: Growth inhibition of human SK-MEL-28 cells after 48 hrs by sulforhodamine B assay; type: functional; conditions: SK-MEL-28, 48 h; in short: as §2
[41] = tested on: CAKI-1; test: Growth inhibition of human Caki1 cells after 48 hrs by sulforhodamine B assay; type: functional; conditions: CAKI-1, 48 h; in short: as §2
[42] = tested on: TK-10; test: Growth inhibition of human TK10 cells after 48 hrs by sulforhodamine B assay; type: functional; conditions: TK-10, 48 h; in short: as §1
[43] = tested on: MDA-MB-435; test: Growth inhibition of human MDA-MB-435 cells after 48 hrs by sulforhodamine B assay; type: functional; conditions: MDA-MB-435, 48 h; in short: as §2
[44] = tested on: SK-MEL-5; test: Growth inhibition of human SK-MEL-5 cells after 48 hrs by sulforhodamine B assay; type: functional; conditions: SK-MEL-5, 48 h; in short: as §2
[45] = tested on: HL-60(TB); test: Growth inhibition of human HL-60(TB) cells after 48 hrs by sulforhodamine B assay; type: functional; conditions: HL-60, 48 h
In short: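 NCI 60-cell-line screen protocol: cells exposed to compound at five 10-fold dilutions from 10^-4 to 10^-8 M for the last 48 h of a 72 h incubation. Sulforhodamine B protein assay estimated viability/growth. GI50 (50% growth inhibition) derived; where not reached or exceeded, reported as greater or less than the highest or lowest concentration tested.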

[46] = tested on: ACHN; test: Growth inhibition of human ACHN cells after 48 hrs by sulforhodamine B assay; type: functional; in short: as §2
[47] = tested on: BT-549; test: Growth inhibition of human BT549 cells after 48 hrs by sulforhodamine B assay; type: functional; conditions: BT-549, 48 h; in short: as §2
[48] = tested on: MCF7; test: Growth inhibition of human MCF7 cells after 48 hrs by sulforhodamine B assay; type: functional; conditions: MCF7, 48 h; in short: as §2

With `CC(=O)/C(=C/N1CCN(C(=O)c2ccco2)C1=S)C(=O)c1ccccc1` the GI50 [1] was 7.3 µM, the GI50 [2] was 2.7 µM and the GI50 [3] was 17.1 µM. It also gave a GI50 [4] of 17.2 µM, a GI50 [5] of 11.1 µM and a GI50 [6] of 7.7 µM. The GI50 [7] was 15.9 µM, the GI50 [8] was 10.8 µM and the GI50 [9] was 10.9 µM. It also gave a GI50 [10] of 6.1 µM, a GI50 [11] of 4.3 µM and a GI50 [12] of 8.8 µM. For the same compound, the GI50 [13] was 1.1 µM, the GI50 [14] was 11.2 µM and the GI50 [15] was 20.1 µM. For the same compound, the GI50 [16] was 6.3 µM, the GI50 [17] was 10.9 µM and the GI50 [18] was 16.3 µM. It also gave a GI50 [19] of 16.9 µM, a GI50 [20] of 9.3 µM and a GI50 [21] of 16.5 µM. For the same compound, the GI50 [22] was 10.7 µM, the GI50 [23] was 11 µM and the GI50 [24] was 17.5 µM. It also gave a GI50 [25] of 27.9 µM, a GI50 [26] of 6.7 µM and a GI50 [27] of 7 µM. For the same compound, the GI50 [28] was 8.4 µM, the GI50 [29] was 13.4 µM and the IC50 [30] was 5 µM. For the same compound, the GI50 [31] was 8.8 µM, the GI50 [32] was 19.3 µM and the GI50 [33] was 9.5 µM. It also gave a GI50 [34] of 8.9 µM, a GI50 [35] of 3.8 µM and a GI50 [36] of 6.4 µM. It also gave a GI50 [37] of 4.7 µM, a GI50 [38] of 7.9 µM and a GI50 [39] of 11.7 µM. For the same compound, the GI50 [40] was 28 µM, the GI50 [41] was 9.3 µM and the GI50 [42] was 10.6 µM. The GI50 [43] was 10.7 µM, the GI50 [44] was 8.1 µM and the GI50 [45] was 8.2 µM. It also gave a GI50 [46] of 6.9 µM, a GI50 [47] of 5.6 µM and a GI50 [48] of 1.3 µM.
